Experimental data as given in ChEMBL document CHEMBL1130135, “Use of conformationally restricted benzamidines as arginine surrogates in the design of platelet GPIIb-IIIa receptor antagonists” (J Med Chem, 1997).

How the values were obtained:
Assay type in all cases: protein-complex assay
[1] = biological target: T1, Integrin alpha-IIb/beta-3 (Homo sapiens, UniProt P05106+P08514); experiment: Antagonism of fibrinogen binding to a purified human fibrinogen receptor preparation.
Procedure, shortened: (§1)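 ELISA on purified human platelet GPIIb-IIIa with biotinylated fibrinogen as the ligand. Bound fibrinogen was detected with alkaline phosphatase-labeled goat anti-biotin and p-nitrophenyl phosphate substrate. Some runs added BSA at 4.5% (w/v) as a stand-in for plasma albumin.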

Integrin alpha-V/beta-3 = Integrin alpha-V/beta-3 (Homo sapiens, UniProt P05106+P06756); experiment: Inhibition of adhesive protein binding to alphaV-beta3 vitronectin receptor using ELISA
Sequence of Integrin alpha-V/beta-3 (P05106 27-788 limits assumed): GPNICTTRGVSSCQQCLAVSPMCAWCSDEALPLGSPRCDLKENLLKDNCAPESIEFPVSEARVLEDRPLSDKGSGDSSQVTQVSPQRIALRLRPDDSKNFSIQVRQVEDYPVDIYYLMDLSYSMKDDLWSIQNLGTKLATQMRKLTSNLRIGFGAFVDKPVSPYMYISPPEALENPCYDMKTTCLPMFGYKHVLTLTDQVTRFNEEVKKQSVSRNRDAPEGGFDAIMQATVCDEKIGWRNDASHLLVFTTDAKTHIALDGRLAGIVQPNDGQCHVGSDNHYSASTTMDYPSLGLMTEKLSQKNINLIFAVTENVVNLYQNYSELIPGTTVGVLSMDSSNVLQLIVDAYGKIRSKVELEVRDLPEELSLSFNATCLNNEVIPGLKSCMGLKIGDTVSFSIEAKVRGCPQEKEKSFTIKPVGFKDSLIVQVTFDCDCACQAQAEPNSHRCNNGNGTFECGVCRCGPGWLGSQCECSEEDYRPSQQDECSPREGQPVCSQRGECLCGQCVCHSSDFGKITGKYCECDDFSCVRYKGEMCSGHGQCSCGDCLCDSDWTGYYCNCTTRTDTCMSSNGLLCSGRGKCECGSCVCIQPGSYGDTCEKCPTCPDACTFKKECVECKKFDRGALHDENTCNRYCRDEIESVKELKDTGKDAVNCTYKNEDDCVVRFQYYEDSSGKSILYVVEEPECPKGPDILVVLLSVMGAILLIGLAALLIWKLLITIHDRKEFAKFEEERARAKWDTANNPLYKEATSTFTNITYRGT
Sequence of Integrin alpha-V/beta-3 (P06756 31-889 limits assumed): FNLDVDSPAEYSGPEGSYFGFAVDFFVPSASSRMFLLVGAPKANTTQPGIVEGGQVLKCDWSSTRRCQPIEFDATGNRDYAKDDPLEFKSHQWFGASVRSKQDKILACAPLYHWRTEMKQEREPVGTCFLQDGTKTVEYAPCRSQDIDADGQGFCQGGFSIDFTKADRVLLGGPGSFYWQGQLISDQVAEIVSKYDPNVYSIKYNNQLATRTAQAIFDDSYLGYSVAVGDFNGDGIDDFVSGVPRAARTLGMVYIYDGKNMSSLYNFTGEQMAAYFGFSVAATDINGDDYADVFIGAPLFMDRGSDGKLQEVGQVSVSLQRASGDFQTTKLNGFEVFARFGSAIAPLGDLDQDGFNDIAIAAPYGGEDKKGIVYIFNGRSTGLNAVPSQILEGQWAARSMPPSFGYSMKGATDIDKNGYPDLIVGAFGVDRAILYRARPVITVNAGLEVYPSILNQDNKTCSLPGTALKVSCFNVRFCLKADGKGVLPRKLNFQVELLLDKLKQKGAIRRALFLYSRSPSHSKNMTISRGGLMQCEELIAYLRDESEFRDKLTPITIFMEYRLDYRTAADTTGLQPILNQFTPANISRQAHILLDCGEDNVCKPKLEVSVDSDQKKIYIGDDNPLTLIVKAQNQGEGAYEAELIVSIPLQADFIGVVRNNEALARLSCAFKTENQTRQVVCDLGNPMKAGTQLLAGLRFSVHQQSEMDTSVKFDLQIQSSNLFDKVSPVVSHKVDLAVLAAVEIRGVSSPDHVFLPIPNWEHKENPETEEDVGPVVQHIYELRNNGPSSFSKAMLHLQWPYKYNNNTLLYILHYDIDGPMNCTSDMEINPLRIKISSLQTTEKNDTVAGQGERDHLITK
Sequence of Integrin alpha-V/beta-3 (P06756 891-1048 limits assumed): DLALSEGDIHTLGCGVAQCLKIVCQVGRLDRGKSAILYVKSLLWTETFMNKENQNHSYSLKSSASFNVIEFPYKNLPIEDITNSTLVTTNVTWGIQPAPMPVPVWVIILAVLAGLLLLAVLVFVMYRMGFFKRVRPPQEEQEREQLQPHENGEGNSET
Procedure, shortened: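 Vitronectin receptor ELISA on purified human placenta αvβ3 with biotinylated vitronectin as the ligand. Detection used alkaline phosphatase-labeled goat anti-biotin and p-nitrophenol phosphate. Compounds were tested up to 100 μM.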

[2] = biological target: T1, Integrin alpha-IIb/beta-3; experiment: Inhibition of fibrinogen binding to purified Fibrinogen Receptor preparation in enzyme-linked immunosorbent assay (ELISA); procedure, shortened: as §1

T1 sequence (P05106 27-788 limits assumed): as the sequence (P05106 27-788 limits assumed) above
T1 sequence (P08514 32-887 limits assumed): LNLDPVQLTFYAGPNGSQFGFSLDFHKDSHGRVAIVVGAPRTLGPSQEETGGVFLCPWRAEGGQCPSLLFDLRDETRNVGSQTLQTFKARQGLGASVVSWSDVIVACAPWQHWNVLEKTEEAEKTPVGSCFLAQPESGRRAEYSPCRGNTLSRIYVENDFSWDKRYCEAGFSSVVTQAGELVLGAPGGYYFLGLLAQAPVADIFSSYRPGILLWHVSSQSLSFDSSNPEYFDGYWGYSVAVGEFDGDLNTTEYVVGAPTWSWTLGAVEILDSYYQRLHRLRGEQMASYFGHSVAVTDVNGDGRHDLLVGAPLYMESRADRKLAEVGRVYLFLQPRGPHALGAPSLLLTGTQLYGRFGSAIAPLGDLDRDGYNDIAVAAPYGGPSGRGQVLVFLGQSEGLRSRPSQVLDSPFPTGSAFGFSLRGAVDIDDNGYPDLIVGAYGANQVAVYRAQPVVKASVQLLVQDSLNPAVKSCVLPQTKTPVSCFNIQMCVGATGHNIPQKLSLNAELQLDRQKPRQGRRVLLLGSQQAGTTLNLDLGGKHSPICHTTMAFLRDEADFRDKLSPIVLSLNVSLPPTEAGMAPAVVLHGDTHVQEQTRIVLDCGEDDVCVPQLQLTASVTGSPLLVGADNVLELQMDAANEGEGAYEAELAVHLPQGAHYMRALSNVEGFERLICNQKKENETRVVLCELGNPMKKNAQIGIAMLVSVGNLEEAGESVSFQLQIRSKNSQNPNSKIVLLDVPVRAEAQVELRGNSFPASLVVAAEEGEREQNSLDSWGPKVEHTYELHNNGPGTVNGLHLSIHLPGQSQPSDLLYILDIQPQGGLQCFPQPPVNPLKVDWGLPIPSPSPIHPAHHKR
T1 sequence (P08514 891-1039 limits assumed): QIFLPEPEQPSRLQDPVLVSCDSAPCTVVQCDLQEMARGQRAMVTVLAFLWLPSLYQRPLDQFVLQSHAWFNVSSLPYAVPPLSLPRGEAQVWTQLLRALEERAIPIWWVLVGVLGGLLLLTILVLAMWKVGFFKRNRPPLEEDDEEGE

| IC50 [1] [µM] | Compound | other results |
| --- | --- | --- |
| 0.85 | N=C(N)c1ccc2sc(C(=O)NCCCCCCC(=O)O)cc2c1 | – |
| – | N=C(N)c1ccc2c(C(=O)NCCCCCCC(=O)O)c[nH]c2c1 | IC50 (Integrin alpha-V/beta-3): > 100 µM |
| 9.9 | N=C(N)c1ccc2[nH]c(C(=O)NCC(=O)NCCCC(=O)O)cc2c1 | – |
| 27 | CCC(CCCCCNC(=O)c1cc2cc(C(=N)N)ccc2[nH]1)C(=O)O (stereo not drawn) | – |
| 1.1 | N=C(N)c1ccc(OCC(=O)NCCCCCCC(=O)O)cc1 | – |
| 0.79 | CCCCC(CCCCNC(=O)c1cc2cc(C(=N)N)ccc2[nH]1)CC(=O)O (stereo not drawn) | – |
| 2.9 | Cn1c(C(=O)NCCCCCCC(=O)O)cc2cc(C(=N)N)ccc21 | – |
| 0.46 | N=C(N)c1ccc2[nH]c(C(=O)NCCCCC(CC(=O)O)c3ccccc3)cc2c1 (stereo not drawn) | – |
| 6.9 | CC(CCCCCNC(=O)c1cc2cc(C(=N)N)ccc2[nH]1)C(=O)O (stereo not drawn) | – |
| – | N=C(N)c1ccc2oc(C(=O)NCCCCCCCC(=O)O)cc2c1 | IC50 [2]: 3.3 µM |
| 2.3 | N=C(N)c1ccc2oc(C(=O)NCCCCCC(=O)O)cc2c1 | – |
| 0.76 | N=C(N)c1ccc2[nH]c(C(=O)NCCC(=O)NCCC(=O)O)cc2c1 | – |
| 0.34 | CN(CCCCCCC(=O)O)C(=O)c1cc2cc(C(=N)N)ccc2[nH]1 | – |
| 4 | N=C(N)c1ccc2[nH]c(C(=O)NCc3ccc(CCC(=O)O)cc3)cc2c1 | – |
| – | N=C(N)c1ccc2oc(C(=O)NCCCCCCC(=O)O)cc2c1 | IC50 (Integrin alpha-V/beta-3): > 100 µM |
| 0.44 | CCC(CCCCNC(=O)c1cc2cc(C(=N)N)ccc2[nH]1)CC(=O)O (stereo not drawn) | – |
| 0.59 | CCCCCCC(CCCCNC(=O)c1cc2cc(C(=N)N)ccc2[nH]1)CC(=O)O (stereo not drawn) | – |
| 1.7 | Cc1c(C(=O)NCCCCCCC(=O)O)[nH]c2ccc(C(=N)N)cc12 | – |
| 0.31 | CC(CCCCNC(=O)c1cc2cc(C(=N)N)ccc2[nH]1)CC(=O)O (stereo not drawn) | – |
| 0.02 | N=C(N)c1ccc2c(C(=O)NCCCCCCC(=O)O)[nH]nc2c1 | IC50 (Integrin alpha-V/beta-3): > 100 µM |
| 1.1 | N=C(N)c1ccc2cc(C(=O)NCCCCCCC(=O)O)oc2c1 | – |
| 7.4 | N=C(N)c1ccc2[nH]c(C(=O)NCCCC(=O)NCC(=O)O)cc2c1 | – |
